Test results as given in publication PMC9377749 (Molecular Cancer Therapeutics, 2022).
Each block holds one compound with its values, some of them ahead of it. Peptide text beside a SMILES is read from it. * marks the point of attachment. Doxorubicin(3'-N) = COc1cccc2c1C(=O)c1c(O)c3c(c(O)c1C2=O)C[C@@](O)(C(=O)CO)C[C@@H]3O[C@H]1C[C@H](N*)[C@H](O)[C@H](C)O1; Phosphonoacetyl = O=C(CP(=O)(O)O)*

Legend:
recombinant human CD10 = recombinant human CD10 (Homo sapiens, UniProt P08473); assay: Peptidase cleavage assay; type: biochemical; conditions: after exposure to CD10, at 16 hours
Sequence of recombinant human CD10 (P08473 whole entry): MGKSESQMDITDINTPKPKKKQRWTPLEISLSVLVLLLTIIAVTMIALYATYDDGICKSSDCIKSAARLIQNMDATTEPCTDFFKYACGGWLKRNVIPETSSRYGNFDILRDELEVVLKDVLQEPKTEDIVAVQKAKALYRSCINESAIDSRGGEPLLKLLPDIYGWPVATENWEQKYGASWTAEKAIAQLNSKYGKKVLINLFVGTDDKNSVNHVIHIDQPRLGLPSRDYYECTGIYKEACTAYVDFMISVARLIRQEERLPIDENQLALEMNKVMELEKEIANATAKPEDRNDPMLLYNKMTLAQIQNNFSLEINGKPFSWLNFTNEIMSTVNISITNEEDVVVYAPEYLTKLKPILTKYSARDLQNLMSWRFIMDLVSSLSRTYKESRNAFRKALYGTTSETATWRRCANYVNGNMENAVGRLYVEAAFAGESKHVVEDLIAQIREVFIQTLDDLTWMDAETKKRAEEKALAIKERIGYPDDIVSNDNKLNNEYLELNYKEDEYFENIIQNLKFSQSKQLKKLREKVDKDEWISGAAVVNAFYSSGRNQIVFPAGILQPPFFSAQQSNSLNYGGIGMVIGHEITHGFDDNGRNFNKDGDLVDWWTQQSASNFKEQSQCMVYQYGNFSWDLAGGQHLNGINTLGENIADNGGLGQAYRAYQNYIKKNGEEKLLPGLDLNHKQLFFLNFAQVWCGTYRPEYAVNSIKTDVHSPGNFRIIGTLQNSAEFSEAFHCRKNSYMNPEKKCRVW
How it was run: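 Test compound (2 μM) in 150 mM NaCl, 50 mM Tris, 1% BSA, pH 7.5, at 37°C. Reaction started with recombinant human enzyme at equi-active levels (CD10 0.08, NLN 0.8, THOP1 0.1 μg/mL).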

[1] = Tissue distribution and pharmacokinetics in E0771 tumor-bearing mice; type: in vivo, mouse; conditions: for t 1/2α / C max / AUC / Cmax / t max / t 1/2β: label = analyte
H9C2 rat cardiomyocytes = assay: In vitro cardiotoxicity; type: cell-based; conditions: for cytotoxicity in differentiated cardiomyocytes: differentiated H9C2; for cytotoxicity in mitotic cells: mitotic H9C2, 16 hrs treatment, viability 72 hrs later
E0771 cells = assay: In vitro 2D cytotoxicity; type: cell-based; conditions: Mus musculus, E0771, 72 h
MDA-MB-468 cells = assay: In vitro 2D cytotoxicity; type: cell-based; conditions: Homo sapiens, MDA-MB-468, 72 h
[2] = test system: human myeloid progenitors; assay: In vitro hematotoxicity, colony growth; type: cell-based
How it was run: (§1)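 Human erythroid and myeloid progenitors grown in MethoCult GF H84434 with continuous exposure to the test compound for 14 days. Progenitor proliferation was scored as colony growth and dose–response curves were fitted to give IC50.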

[3] = test system: human iPSCs-derived cardiomyocytes; assay: Impedance-based cardiotoxicity; type: cell-based
Acute toxicity = type: in vivo, mouse; conditions: mouse, in vivo
[4] = test system: C57BL6 mice (bone marrow repopulation); assay: In vivo hematotoxicity, bone marrow transplantation from treated donors; design: species or system mouse; conditions: for survival of mice receiving BM from treated donors: day 41 post-transplantation, donors 58 mg/kg/week Dox or 1,026 mg/kg/week PhAc-ALGP-Dox
How it was run: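 Donor C57BL6 mice received the test compound (1,026 mg/kg/week) or doxorubicin (58 mg/kg/week) by intraperitoneal osmotic minipump for 7 days. Blood and bone marrow were collected 2 days later. Blood counts used a haematology analyser, and subpopulations were analysed by FACS (CTL = CD3+ CD8a+; B = CD45R+; CD4+; NK1.1+), n = 8. Bone marrow cells (1 × 10^7) were injected IV into 9.5 Gy-irradiated recipients, which were followed 41 days.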

[5] = test system: human erythroid progenitors; assay: In vitro hematotoxicity, colony growth; type: cell-based
How it was run: as §1

LS 174T cells = assay: In vitro 2D cytotoxicity; type: cell-based; conditions: Homo sapiens, LS174T, 72 h
mice = assay: Acute toxicity; type: in vivo, mouse; conditions: from LD50
[6] = test system: MDA-MB-468 tumor bearing mice; assay: MTD determination, weekly dosing; type: in vivo, mouse
How it was run: (§2)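 Female nu/nu NMRI mice, 6–8 weeks old, carried subcutaneous MDA-MB-468 xenografts (5 × 10^6 cells in PBS:Matrigel 1:1, right posterior flank). Healthy mice served alongside. Test compound was given weekly at 103, 206 or 309 mg/kg. Body weight, survival and tumor volume were monitored periodically during and after treatment, n = 5, mean ± SD.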

[7] = MTD determination, weekly dosing; type: in vivo, mouse; conditions: mouse, in vivo
How it was run: as §2

[8] = Tissue imaging by MALDI-FTICR MSI in E0771 tumor-bearing mice; type: in vivo, mouse; conditions: 849.5 mg/kg IV
How it was run: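 Female C57BL6 mice carried orthotopic E0771 tumors (1 × 10^6 cells in PBS injected into the mammary fat pad). Test compound was given IV at 849.5 mg/kg (reference doxorubicin 23 mg/kg). Whole-body and tumor sections were taken at 15 min, 24 h and 48 h and imaged by MALDI-FTICR MSI for free doxorubicin and metabolites, with H&E overlay.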

[9] = Plasma pharmacokinetics after IV administration in healthy mice; type: in vivo, mouse
How it was run: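 Healthy mice (n = 5 per group) received a single IV dose of test compound at 849.5 mg/kg. A second set received equimolar doses: test compound 23.6 mg/kg versus doxorubicin 13.3 mg/kg. Plasma levels of prodrug, peptide-doxorubicin intermediates and free doxorubicin were followed over time and t1/2 was determined.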

patients = conditions: cited from earlier work
[10] = kidney, IV PhAc-ALGP-Dox 92 μmol/kg
[11] = plasma, IV PhAc-ALGP-Dox 92 μmol/kg
[12] = heart, IV Doxorubicin 92 μmol/kg
[13] = kidney, IV Doxorubicin 92 μmol/kg
[14] = liver, IV Doxorubicin 92 μmol/kg
[15] = plasma, IV Doxorubicin 92 μmol/kg
[16] = heart, IV PhAc-ALGP-Dox 92 μmol/kg
[17] = liver, IV PhAc-ALGP-Dox 92 μmol/kg
[18] = tumor, IV Doxorubicin 92 μmol/kg
[19] = tumor, IV PhAc-ALGP-Dox 92 μmol/kg

amount of LGP-Dox detected from PhAc-ALGP-Dox (recombinant human CD10): 2.65%
SMILES: COc1cccc2c1C(=O)c1c(O)c3c(c(O)c1C2=O)C[C@@](O)(C(=O)CO)C[C@@H]3O[C@H]1C[C@H](NC(=O)[C@@H]2CCCN2C(=O)CNC(=O)[C@@H](N)CC(C)C)[C@H](O)[C@H](C)O1 [LGP-Dox]
t 1/2α [1, 10]: 0.1 | t 1/2α [1, 11]: 0.15

SMILES: COc1cccc2c1C(=O)c1c(O)c3c(c(O)c1C2=O)C[C@@](O)(C(=O)CO)C[C@@H]3O[C@H]1C[C@H](N)[C@H](O)[C@H](C)O1 [Dox, Doxorubicin, reference compound]
cytotoxicity in differentiated cardiomyocytes (H9C2 rat cardiomyocytes): nanomolar potency | cytotoxicity in mitotic cells (H9C2 rat cardiomyocytes): nanomolar potency | IC50 (E0771 cells): 0.02 µM | IC50 (MDA-MB-468 cells): 0.11 µM | IC50 [2]: 0.01 µM | cardiotoxicity (cellular impedance) ([3]; by 72 hours): 100% | LD50 (Acute toxicity): 17 mg/kg | survival of mice receiving BM from treated donors [4]: 30% | IC50 [5]: 0.02 µM | IC50 (LS 174T cells): 0.02 µM | t 1/2α [1, 12]: 5.6 | t 1/2α [1, 13]: 2.7 | t 1/2α [1, 14]: 2.1 | concentration at 72 hours ([1]; mouse, tumor, intravenous, 53.4 mg/kg): 7.3 µM | t 1/2α [1, 15]: 0.2

C max ([1]; heart, IV DTS-201 92 μmol/kg): <LoQ | AUC [1, 12]: 54 | Cmax [1, 12]: 0.86 µM | t 1/2α [1, 12]: 47 | t max [1, 12]: 240 | C max [1, 16]: <LoQ | AUC ([1]; kidney, IV DTS-201 92 μmol/kg): 49.7 | Cmax ([1]; kidney, IV DTS-201 92 μmol/kg): 1.48 µM | t 1/2β ([1]; kidney, IV DTS-201 92 μmol/kg): 27.1 | t max ([1]; kidney, IV DTS-201 92 μmol/kg): 240 | AUC [1, 13]: 168 | Cmax [1, 13]: 6.8 µM | t 1/2α [1, 13]: 2.5 | t 1/2β [1, 13]: 49 | t max [1, 13]: 30 | AUC [1, 10]: 20.8 | Cmax [1, 10]: 1.96 µM | t 1/2α [1, 10]: 1 | t 1/2β [1, 10]: 19.7 | t max [1, 10]: 30 | AUC ([1]; liver, IV DTS-201 92 μmol/kg): 30.8 | Cmax ([1]; liver, IV DTS-201 92 μmol/kg): 0.67 µM | t 1/2β ([1]; liver, IV DTS-201 92 μmol/kg): 33.4 | t max ([1]; liver, IV DTS-201 92 μmol/kg): 120 | AUC [1, 14]: 104 | Cmax [1, 14]: 6 µM | t 1/2α [1, 14]: 2.2 | t 1/2β [1, 14]: 33.3 | AUC [1, 17]: 10.6 | Cmax [1, 17]: 0.44 µM | t 1/2β [1, 17]: 21.7 | t max [1, 17]: 240 | C max ([1]; plasma, IV DTS-201 92 μmol/kg): <LoQ | C max [1, 15]: <LoQ | C max [1, 11]: <LoQ | C max ([1]; tumor, IV DTS-201 92 μmol/kg): <LoQ | AUC [1, 18]: 8 | Cmax [1, 18]: 0.12 µM | t max [1, 18]: 2,880 | C max [1, 19]: <LoQ
SMILES: COc1cccc2c1C(=O)c1c(O)c3c(c(O)c1C2=O)C[C@@](O)([C@@H](O)CO)C[C@@H]3O[C@H]1C[C@H](N)[C@H](O)[C@H](C)O1 [DoxOL, Doxorubicinol]

SMILES: COc1cccc2c1C(=O)c1c(O)c3c(c(O)c1C2=O)C[C@@](O)(C(=O)CO)C[C@@H]3O[C@H]1C[C@H](NC(=O)[C@@H]2CCCN2C(=O)CNC(=O)[C@H](CC(C)C)NC(=O)[C@H](C)NC(=O)CP(=O)(O)O)[C@H](O)[C@H](C)O1 [PhAc-ALGP-Dox] (Phosphonoacetyl-ALGP-{Doxorubicin(3'-N)})
cytotoxicity in differentiated cardiomyocytes (H9C2 rat cardiomyocytes): essentially resilient | cytotoxicity in mitotic cells (H9C2 rat cardiomyocytes): considerably less affected | concentrations at which alterations were induced ([3]; cellular impedance, up to 72 h): > 5 µM | times more payload that can be administered than Dox (mice): 27 times | LD50 (Acute toxicity): 780 mg/kg | highest tolerated dose as Dox equivalent ([6]; every weeks × 4): 87 mg/kg Dox equivalent | higher tolerability compared with the parental drug ([6]; in vivo): 10 fold | body weight loss ([6]; tumor bearing mice, four cycles of 206 mg/kg weekly, mild but reversible): 15% | MTD at 672 h [7]: 154 mg/kg | time for which presence of free Dox in tumor remained stable [8]: ≥ 48 h | reduction of circulating cytotoxic T lymphocytes (CTL) in donor mice ([4]; 1,026 mg/kg/week via osmotic minipumps, 7 days): 15% | survival of mice receiving BM from treated donors [4]: 80% | t 1/2α [1, 16]: 0.17 | greater retention of Dox in the tumor microenvironment compared with the parental drug ([1]; in vivo): 5 fold | t 1/2α [1, 10]: 0.1 | t 1/2α [1, 17]: 0.7 | t 1/2α [1, 11]: 0.21 | free Dox exposure lower than after equimolar dosage of Dox ([1]; plasma, PhAc-ALGP-Dox 94.4 mg/kg vs Dox 53.4 mg/kg): 15 fold | t 1/2α [1, 19]: 0.3 | intratumoral free Dox concentration lower than after equimolar Dox ([1]; tumor, PhAc-ALGP-Dox 94.4 mg/kg vs Dox 53.4 mg/kg): 2.8 fold | increase of exposure to free Dox compared with administration of Dox (13.3 mg/kg) ([9]; 849.5 mg/kg PhAc-ALGP-Dox, molar concentration 36-fold higher): 1.9 fold | free Dox lower than after Dox ([9]; equimolar doses, PhAc-ALGP-Dox 23.6 mg/kg vs Dox 13.3 mg/kg): 19 fold | half-life ([9]; mouse, in vivo, iv, 849.5 mg/kg): 6.5 to 8.5 min

SMILES: COc1cccc2c1C(=O)c1c(O)c3c(c(O)c1C2=O)C[C@@](O)(C(=O)CO)C[C@@H]3O[C@H]1C[C@H](NC(=O)[C@@H]2CCCN2C(=O)CN)[C@H](O)[C@H](C)O1 [GP-Dox]
t 1/2α [1, 16]: 0.3 | t 1/2α [1, 10]: 0.2 | t 1/2α [1, 17]: 1.4 | t 1/2α [1, 11]: 0.2 | t 1/2α [1, 19]: 0.5

SMILES: COc1cccc2c1C(=O)c1c(O)c3c(c(O)c1C2=O)C[C@@](O)(C(=O)CO)C[C@@H]3O[C@H]1C[C@H](NC(=O)[C@H](CC(C)C)NC(=O)[C@H](C)NC(=O)[C@H](CC(C)C)NC(=O)CCNC(=O)CCC(=O)O)[C@H](O)[C@H](C)O1 [DTS-201, reference compound]
t 1/2α ([1]; heart, IV DTS-201 92 μmol/kg): 0.2 | t 1/2α ([1]; kidney, IV DTS-201 92 μmol/kg): 0.4 | t 1/2α ([1]; liver, IV DTS-201 92 μmol/kg): 0.6 | t 1/2α ([1]; plasma, IV DTS-201 92 μmol/kg): 0.25 | t 1/2α ([1]; tumor, IV DTS-201 92 μmol/kg): 0.4 | tolerated dose relative to the standard dose of Dox (patients): 3.75 fold | well tolerated dose in patients (patients; clinical trial): up to 400 mg/m^2
